Columns and labels:
[1] = organism: Rattus norvegicus; assay: Tissue distribution in rat kidney after 180 minutes (n=3); type: ADME, organism-based; conditions: in vivo, 3 h
Method in brief: (§1)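 Male Wistar rats (200-350 g) under ether anesthesia; radiotracer (3-5 μCi in 0.1 mL 50% aqueous ethanol) given iv. At 5, 30, 60 and 180 min, blood was drawn by cardiac puncture and animals were killed by cardiectomy. Organs were weighed and γ-counted against a 1:100 dilution of the injected dose. Results are given as % injected dose/g tissue; ratios are taken between tissue levels.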

[2] = organism: Rattus norvegicus; assay: Tissue distribution in rat kidney after 60 minutes (n=3); type: ADME, organism-based; conditions: in vivo, 1 h; method in brief: as §1
[3] = organism: Rattus norvegicus; assay: Tissue distribution in rat liver after 60 minutes (n=3); type: ADME, organism-based; conditions: in vivo, 1 h; method in brief: as §1
[4] = organism: Rattus norvegicus; assay: Tissue distribution in rat lung after 30 minutes (n=3); type: ADME, organism-based; conditions: in vivo, 0.5 h; method in brief: as §1
[5] = organism: Rattus norvegicus; assay: Tissue distribution in rat lung after 60 minutes (n=3); type: ADME, organism-based; conditions: in vivo, 1 h; method in brief: as §1
[6] = organism: Rattus norvegicus; assay: Tissue distribution in rat muscle after 30 minutes (n=3); type: ADME, organism-based; conditions: in vivo, 0.5 h
Method in brief: (§2)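 Male Wistar rats (200-350 g) under ether, iv [125I]tracer (3-5 μCi in 0.1 mL 50% aqueous EtOH). At 5, 30, 60 or 180 min, blood taken by cardiac puncture and the rat killed by cardiectomy. Organs weighed and γ-counted against 1:100 dilutions of the injected dose; results in % injected dose/g, with range.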

[7] = organism: Rattus norvegicus; assay: Tissue distribution in rat spleen after 30 minutes (n=3); type: ADME, organism-based; conditions: in vivo, 0.5 h; method in brief: as §1
[8] = organism: Rattus norvegicus; assay: Tissue distribution in rat thyroid after 180 minutes (n=3); type: ADME, organism-based, Thyroid gland; conditions: in vivo, 3 h; method in brief: as §1
[9] = organism: Rattus norvegicus; assay: Tissue distribution in rat thyroid after 5 minutes (n=3); type: ADME, organism-based, Thyroid gland; conditions: in vivo; method in brief: as §2
[10] = organism: Rattus norvegicus; assay: Regional kinetics in the remainder of rat brain at 30 minutes; type: ADME, organism-based; conditions: in vivo, 0.5 h
Method in brief: (§3)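 Male Wistar rats (n = 4 per time point) under ether received (+)-radiotracer iv (2 μCi in 100 μL 50% aqueous EtOH). They were killed at 30, 120 or 180 min. Brains were partially frozen and dissected into striatum, cerebellum, cortex and remainder. Regions were γ-counted against injected-dose dilutions and expressed as % injected dose/g tissue.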

[11] = organism: Rattus norvegicus; assay: Tissue distribution in rat blood after 180 minutes (n=3); type: ADME, organism-based; conditions: in vivo, 3 h; method in brief: as §1
[12] = organism: Rattus norvegicus; assay: Tissue distribution in rat blood after 60 minutes (n=3); type: ADME, organism-based; conditions: in vivo, 1 h; method in brief: as §2
[13] = organism: Rattus norvegicus; assay: Tissue distribution in rat brain after 180 minutes (n=3); type: ADME, organism-based; conditions: in vivo, 3 h; method in brief: as §2
[14] = organism: Rattus norvegicus; assay: Tissue distribution in rat brain after 5 minutes (n=3); type: ADME, organism-based; conditions: in vivo; method in brief: as §1
[15] = organism: Rattus norvegicus; assay: Tissue distribution in rat brain after 60 minutes (n=3); type: ADME, organism-based; conditions: in vivo, 1 h; method in brief: as §1
[16] = organism: Rattus norvegicus; assay: Tissue distribution in rat gonads after 30 minutes (n=3); type: ADME, organism-based, Gonad; conditions: in vivo, 0.5 h; method in brief: as §1
[17] = organism: Rattus norvegicus; assay: Tissue distribution in rat gonads after 5 minutes (n=3); type: ADME, organism-based, Gonad; conditions: in vivo; method in brief: as §1
[18] = organism: Rattus norvegicus; assay: Effect of vesamicol on the accumulation in rat brain [0.51 (0.45-0.66)]; type: ADME, organism-based; conditions: in vivo
Method in brief: (§4)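 Male Wistar rats (n = 4/group) given iv vehicle (100 μL 50% aqueous EtOH) or dl-vesamicol (1.01 μmol/kg); 15 min later iv radiotracer (2.0 μCi in 100 μL 50% aqueous EtOH); killed 30 min post-tracer. Blood by cardiac puncture, organs weighed and γ-counted vs 1:100 injected-dose dilution; % dose/g tissue (range); tissue/blood ratios.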

[19] = organism: Rattus norvegicus; assay: Effect of vesamicol on the accumulation in rat gonads [0.15 (0.14-0.15)]; type: ADME, organism-based; conditions: in vivo; method in brief: as §4
[20] = organism: Rattus norvegicus; assay: Effect of vesamicol on the accumulation in rat lung [1.56 (1.28-1.90)]; type: ADME, organism-based; conditions: in vivo; method in brief: as §4
[21] = organism: Rattus norvegicus; assay: Regional kinetics in the rat brain caudate-putamen at 180 minutes; type: ADME, organism-based; conditions: in vivo, 3 h; method in brief: as §3
[22] = organism: Rattus norvegicus; assay: Regional kinetics in the rat brain caudate-putamen at 30 minutes; type: ADME, organism-based; conditions: in vivo, 0.5 h; method in brief: as §3
[23] = organism: Rattus norvegicus; assay: Regional kinetics in the rat cerebellum at 120 minutes; type: ADME, organism-based; conditions: in vivo, 2 h
Method in brief: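 Male Wistar rats under ether anaesthesia, iv (+)-[125I]tracer (2 μCi in 100 μL 50% aqueous EtOH); killed at 30, 120 or 180 min. Brains partially frozen and dissected into striatum, cerebellum, cortex and remainder, then counted for radioactivity. Results are % injected dose/g, calculated against counted dilutions of the injected dose.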

[24] = organism: Rattus norvegicus; assay: Regional kinetics in the rat cerebellum at 30 minutes; type: ADME, organism-based; conditions: in vivo, 0.5 h; method in brief: as §3
[25] = organism: Rattus norvegicus; assay: Regional kinetics in the remainder of rat brain at 120 minutes; type: ADME, organism-based; conditions: in vivo, 2 h; method in brief: as §3
[26] = organism: Rattus norvegicus; assay: Effect of vesamicol on the accumulation in rat muscle [0.16 (0.15-0.20)]; type: ADME, organism-based, Muscle tissue; conditions: in vivo
Method in brief: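 Male Wistar rats. Pretreatment at t = 0 was iv vehicle (50% aqueous EtOH) or iv dl-vesamicol (1.01 μmol/kg). At 15 min, iv [125I]tracer (2.0 μCi in 100 μL 50% aqueous EtOH) was given; rats were killed 30 min later. Tissues were weighed and γ-counted, and values expressed as % injected dose/g; n = 4 per group.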

[27] = organism: Rattus norvegicus; assay: Ratio of effect haloperidol on regional distribution between rat brain caudate and cerebellum; type: ADME, organism-based; conditions: in vivo
[28] = organism: Rattus norvegicus; assay: Ratio of effect haloperidol on regional distribution between rat brain caudate and cortex; type: ADME, organism-based; conditions: in vivo
[29] = organism: Rattus norvegicus; assay: Ratio of regional kinetics between rat brain caudate and cerebellum at 120 minutes; type: ADME, organism-based; conditions: in vivo, 2 h
Method in brief: (§5)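 Male Wistar rats (n = 4/group) under ether anesthesia, iv (+)-[125I]MIBT (2 μCi in 100 μL 50% aqueous EtOH); killed at 30, 120, 180 min. Brains partially frozen, dissected into striatum, cerebellum, cortex and remainder; radioactivity counted, % dose/g vs injected-dose dilutions; caudate/cortex and caudate/cerebellum ratios.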

[30] = organism: Rattus norvegicus; assay: Ratio of regional kinetics between rat brain caudate and cerebellum at 180 minutes; type: ADME, organism-based; conditions: in vivo, 3 h; method in brief: as §5
[31] = organism: Rattus norvegicus; assay: Ratio of regional kinetics between rat brain caudate and cerebellum at 30 minutes; type: ADME, organism-based; conditions: in vivo, 0.5 h; method in brief: as §5
[32] = organism: Rattus norvegicus; assay: Ratio of regional kinetics between rat brain caudate and cortex at 120 minutes; type: ADME, organism-based; conditions: in vivo, 2 h; method in brief: as §5
[33] = organism: Rattus norvegicus; assay: Effect of haloperidol on the regional distribution of compound in the rat brain caudate-putamen (n=4) [0.75 (0.60-0.85)]; type: ADME, organism-based; conditions: in vivo
[34] = organism: Rattus norvegicus; assay: Effect of haloperidol on the regional distribution of compound in the rat brain cortex (n=4) [0.32 (0.29-0.38)]; type: ADME, organism-based, Cerebral cortex; conditions: in vivo
[35] = organism: Rattus norvegicus; assay: Effect of haloperidol on the regional distribution of compound in the rat cerebellum (n=4) [0.22 (0.18-0.24)]; type: ADME, organism-based; conditions: in vivo
[36] = organism: Rattus norvegicus; assay: Ratio of tissue distribution between rat heart and blood after 60 min; type: ADME, organism-based; conditions: other tissue, 1 h; method in brief: as §1
[37] = organism: Rattus norvegicus; assay: Ratio of regional kinetics between rat brain caudate and cortex at 180 minutes; type: ADME, organism-based; conditions: in vivo, 3 h; method in brief: as §5
[38] = organism: Rattus norvegicus; assay: Ratio of tissue distribution between rat brain and blood after 180 min; type: ADME, organism-based; conditions: 3 h
Method in brief: (§6)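 Male Wistar rats (200-350 g) under ether anesthesia, iv radiotracer (3-5 μCi in 0.1 mL 50% aqueous ethanol). At 5, 30, 60, 180 min blood taken by cardiac puncture, animal killed by cardiectomy; organs weighed, γ-counted against 1:100 injected-dose dilution; % injected dose/g tissue; brain/blood ratio.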

[39] = organism: Rattus norvegicus; assay: Ratio of tissue distribution between rat brain and blood after 30 min; type: ADME, organism-based; conditions: 0.5 h; method in brief: as §6
[40] = Ratio of tissue distribution between rat brain and blood after 5 min; type: ADME, organism-based; conditions: brain and blood; method in brief: as §6
[41] = organism: Rattus norvegicus; assay: Ratio of tissue distribution between rat brain and blood after 60 min; type: ADME, organism-based; conditions: 1 h; method in brief: as §1
[42] = organism: Rattus norvegicus; assay: Ratio of tissue distribution between rat heart and blood after 30 min; type: ADME, organism-based; conditions: other tissue, 0.5 h; method in brief: as §1
[43] = organism: Rattus norvegicus; assay: Tissue distribution in rat lung after 5 minutes (n=3); type: ADME, organism-based; conditions: in vivo; method in brief: as §1
[44] = organism: Rattus norvegicus; assay: Tissue distribution in rat thyroid after 60 minutes (n=3); type: ADME, organism-based, Thyroid gland; conditions: in vivo, 1 h; method in brief: as §1
[45] = organism: Rattus norvegicus; assay: Effect of 4-aminobenzovesamicol on the regional distribution of compound in the rat brain caudate-putamen (n=4) [0.40 (0.35-0.47)]; type: ADME, organism-based; conditions: in vivo

## O[C@@H]1CCN(Cc2cccc([125I])c2)C[C@H]1N1CCC(c2ccccc2)CC1 (stereo in doubt; (+))
[1]
  Dose/g: 0.5%
[2]
  Dose/g: 0.87%
[3]
  Dose/g: 1.91%
[4]
  Dose/g: 1.21%
[5]
  Dose/g: 0.82%
[6]
  Dose/g: 0.16%
[7]
  Dose/g: 1.07%
[8]
  Dose/g: 13.13%
[9]
  Dose/g: 1.6%
[10]
  Dose/g: 0.59%
[11]
  Dose/g: 0.07%
[12]
  Dose/g: 0.09%
[13]
  Dose/g: 0.15%
[14]
  Dose/g: 0.57%
[15]
  Dose/g: 0.27%
[16]
  Dose/g: 0.15%
[17]
  Dose/g: 0.13%
[18]
  Dose/g: 0.3%
[19]
  Dose/g: 0.15%
[20]
  Dose/g: 1.59%
[21]
  Dose/g: 0.49%
[22]
  Dose/g: 0.64%
[23]
  Dose/g: 0.28%
[24]
  Dose/g: 0.53%
[25]
  Dose/g: 0.4%
[26]
  Dose/g: 0.13%
[27]
  Ratio: 10.97
[28]
  Ratio: 4.82
[29]
  Ratio: 2.43
[30]
  Ratio: 2.95
[31]
  Ratio: 1.2
[32]
  Ratio: 1.68
[33]
  Dose/g: 0.99%
[34]
  Dose/g: 0.21%
[35]
  Dose/g: 0.09%
[36]
  Ratio: 1.7
[37]
  Ratio: 1.93
[38]
  Ratio: 2.35
[39]
  Ratio: 3.18
[40]
  Kp at 5 min: 2.33
[41]
  Ratio: 3.08
[42]
  Ratio: 2.33
[43]
  Dose/g: 3.67%
[44]
  Dose/g: 4.59%
[45]
  Dose/g: 0.23%

Reference: ChEMBL document CHEMBL1126715, “Synthesis and tissue distribution of (m-[125I]iodobenzyl)trozamicol ([125I]MIBT): potential radioligand for mapping central cholinergic innervation” (J Med Chem, 1993)
